Measured values published in ChEMBL document CHEMBL4049434, “Radiolabeled Dibenzodiazepinone-Type Antagonists Give Evidence of Dualsteric Binding at the M2 Muscarinic Acetylcholine Receptor” (J Med Chem, 2017).

What was measured:
[1] = target: T1, Muscarinic acetylcholine receptor M2 (Homo sapiens) (UniProt P08172); experiment: Binding affinity to human muscarinic acetylcholine receptor M2 expressed in CHOK9 cells assessed as association rate constant incubated up to 140 mins by liquid scintillation counting assay; format: cell-based; conditions: tested as the 3H-labelled form
T1 sequence (whole entry): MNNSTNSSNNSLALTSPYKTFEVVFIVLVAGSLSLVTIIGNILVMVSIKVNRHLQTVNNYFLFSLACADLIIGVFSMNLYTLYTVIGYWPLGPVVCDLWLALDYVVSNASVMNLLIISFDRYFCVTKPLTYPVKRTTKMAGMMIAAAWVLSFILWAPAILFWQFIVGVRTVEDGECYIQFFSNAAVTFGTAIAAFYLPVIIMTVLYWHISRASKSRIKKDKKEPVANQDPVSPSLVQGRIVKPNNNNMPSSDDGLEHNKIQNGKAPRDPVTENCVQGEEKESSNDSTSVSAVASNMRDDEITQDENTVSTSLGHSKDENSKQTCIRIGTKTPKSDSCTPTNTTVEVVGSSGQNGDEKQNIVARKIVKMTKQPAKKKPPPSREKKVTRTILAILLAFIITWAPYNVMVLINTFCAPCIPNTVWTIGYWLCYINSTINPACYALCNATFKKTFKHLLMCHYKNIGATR

[2] = target: T2, Muscarinic acetylcholine receptor M5 (Homo sapiens, UniProt P08912); experiment: Displacement of [3H]NMS from human muscarinic acetylcholine receptor M5 expressed in CHOK9 cells after 3 hrs by liquid scintillation counting assay; format: cell-based
T2 sequence (P08912 whole entry): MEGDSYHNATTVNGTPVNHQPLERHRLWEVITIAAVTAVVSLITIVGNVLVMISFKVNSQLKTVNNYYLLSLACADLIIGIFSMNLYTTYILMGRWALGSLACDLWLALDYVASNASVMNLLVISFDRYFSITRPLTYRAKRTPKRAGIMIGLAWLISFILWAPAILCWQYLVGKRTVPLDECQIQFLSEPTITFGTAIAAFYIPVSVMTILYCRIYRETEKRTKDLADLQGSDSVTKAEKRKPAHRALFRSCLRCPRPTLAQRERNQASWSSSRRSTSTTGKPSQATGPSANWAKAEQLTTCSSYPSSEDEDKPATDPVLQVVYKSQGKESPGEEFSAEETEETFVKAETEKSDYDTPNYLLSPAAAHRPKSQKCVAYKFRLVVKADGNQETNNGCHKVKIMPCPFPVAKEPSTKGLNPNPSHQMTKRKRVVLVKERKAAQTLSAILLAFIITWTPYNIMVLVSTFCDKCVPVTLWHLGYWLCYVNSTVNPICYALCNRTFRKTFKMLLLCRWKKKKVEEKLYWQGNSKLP

[3] = target: T3, Muscarinic acetylcholine receptor M2 (Homo sapiens, UniProt P08172); experiment: Displacement of [3H]NMS from human muscarinic acetylcholine receptor M2 expressed in CHOK9 cells after 3 hrs by liquid scintillation counting assay; format: cell-based; conditions: read-out: pKi (converted)
T3 sequence (P08172 whole entry): T1 sequence (whole entry)

[4] = target: T1, Muscarinic acetylcholine receptor M2 (Homo sapiens); experiment: Binding affinity to human muscarinic acetylcholine receptor M2 expressed in CHOK9 cells assessed as dissociation rate constant after 105 mins by liquid scintillation counting assay; format: cell-based; conditions: tested as the 3H-labelled form
[5] = target: T1, Muscarinic acetylcholine receptor M2 (Homo sapiens); experiment: (§1) Competitive antagonist activity at human muscarinic acetylcholine receptor M2 expressed in HEK293 cells coexpressing HA tagged Galpha-protein qi5 assessed as inhibition of 1 uM carbachol-induced IP1 accumulation preincubated for 30 mins followed by carbachol addition measured after 1 hr by HTRF assay; format: functional, cell-based
In short: (§2)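 HEK-293 transiently cotransfected with human M2R and Gαqi5-HA. Cells preincubated 30 min with antagonist, then carbachol added (final 0.1, 0.3, 1 or 10 μM), 1 h at 37 °C. IP1 detected by HTRF (620/670 nm emission, 330 nm excitation). At least four independent experiments, each in duplicate.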

[6] = target: T3, Muscarinic acetylcholine receptor M2; experiment: as §1; format: functional, cell-based; in short: as §2
[7] = target: T1, Muscarinic acetylcholine receptor M2 (Homo sapiens); experiment: Binding affinity to human muscarinic acetylcholine receptor M2 expressed in CHOK9 cell homogenate after 2 hrs by liquid scintillation counting assay; conditions: tested as the 3H-labelled form
In short: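 CHO-hM2 cell homogenates (25–30 μg protein/well) in L15 medium with 1% BSA, 23 ± 1 °C, 2 h with tritiated dimeric radioligand. Competition used 0.5 nM radioligand; additional 0.4, 1, 2 and 4 nM in W84 experiments. […] Four-parameter logistic fits; at least three experiments in triplicate.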

[8] = Chemical stability of the compound in PBS buffer at pH 7.4 after 48 hrs by HPLC analysis; format: physicochemical; conditions: pH 7.4, 48 h
In short: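 Compound at 100 μM final (from 10 mM stock) in PBS pH 7.4 at 22 ± 1 °C; samples taken at 0, 24 and 48 h, mixed with acetonitrile/1% aq TFA 2:8, analysed by RP-HPLC at 220 nm.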

[9] = target: T3, Muscarinic acetylcholine receptor M2; experiment: Displacement of [3H]UNSW-MK259 from human muscarinic acetylcholine receptor M2 expressed in CHOK9 cells after 3 hrs by liquid scintillation counting assay; format: cell-based

Structure (SMILES): CCC(=O)NCc1cc(C(=O)NCCNC(=O)CCc2cn(CCCCC3CCN(CC(=O)N4c5ccccc5NC(=O)c5ccccc54)CC3)cn2)cc(C(=O)NCCNC(=O)CCc2cn(CCCCC3CCN(CC(=O)N4c5ccccc5NC(=O)c5ccccc54)CC3)cn2)c1.O=C(O)C(F)(F)F.O=C(O)C(F)(F)F.O=C(O)C(F)(F)F.O=C(O)C(F)(F)F
- K [1]: 933000 M⁻¹ s⁻¹
- Ki [2]: 22.9 nM
- Ki [3]: 0.407 nM
- K [4]: 0.011 min⁻¹
- inhibition [5]: Dose-dependent effect
- IC50 [6]: 174 nM
- Bmax (disintegrations/minute) [7]: 620
- Stability [8]: Stable
- Ki [9]: 0.107 nM
